According to ChEMBL document CHEMBL1122175, “Pentasubstituted quercetin analogues as selective inhibitors of particulate 3':5'-cyclic-AMP phosphodiesterase from rat brain” (J Med Chem, 1982):
pIC50: −log10 of the molar value.

Tests used:
Phosphodiesterase 1 = Phosphodiesterase 1 (Rattus norvegicus, UniProt Q63421+Q9EPR9+Q01066); test: Inhibition of rat brain cytosolic cGMP phosphodiesterase
In short: (§1)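 Rat brains without cerebellum were homogenized in 0.32 M sucrose, 5 mM Tris-HCl pH 7.5, 1 mM MgCl2, 0.1 mM DTT. After a 1000g spin and a high-speed spin, the supernatant was dialyzed overnight against 20 mM Tris-HCl pH 7.5, 1 mM MgCl2, 0.1 mM DTT. Assay used 0.25 µM cAMP or cGMP in triplicate at 30 °C.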

[1] = molecular target: T1, cGMP-dependent 3',5'-cyclic phosphodiesterase (Rattus norvegicus, UniProt Q01062); test: Inhibition of rat brain particulate cGMP phosphodiesterase
T1 sequence (Q01062 whole entry): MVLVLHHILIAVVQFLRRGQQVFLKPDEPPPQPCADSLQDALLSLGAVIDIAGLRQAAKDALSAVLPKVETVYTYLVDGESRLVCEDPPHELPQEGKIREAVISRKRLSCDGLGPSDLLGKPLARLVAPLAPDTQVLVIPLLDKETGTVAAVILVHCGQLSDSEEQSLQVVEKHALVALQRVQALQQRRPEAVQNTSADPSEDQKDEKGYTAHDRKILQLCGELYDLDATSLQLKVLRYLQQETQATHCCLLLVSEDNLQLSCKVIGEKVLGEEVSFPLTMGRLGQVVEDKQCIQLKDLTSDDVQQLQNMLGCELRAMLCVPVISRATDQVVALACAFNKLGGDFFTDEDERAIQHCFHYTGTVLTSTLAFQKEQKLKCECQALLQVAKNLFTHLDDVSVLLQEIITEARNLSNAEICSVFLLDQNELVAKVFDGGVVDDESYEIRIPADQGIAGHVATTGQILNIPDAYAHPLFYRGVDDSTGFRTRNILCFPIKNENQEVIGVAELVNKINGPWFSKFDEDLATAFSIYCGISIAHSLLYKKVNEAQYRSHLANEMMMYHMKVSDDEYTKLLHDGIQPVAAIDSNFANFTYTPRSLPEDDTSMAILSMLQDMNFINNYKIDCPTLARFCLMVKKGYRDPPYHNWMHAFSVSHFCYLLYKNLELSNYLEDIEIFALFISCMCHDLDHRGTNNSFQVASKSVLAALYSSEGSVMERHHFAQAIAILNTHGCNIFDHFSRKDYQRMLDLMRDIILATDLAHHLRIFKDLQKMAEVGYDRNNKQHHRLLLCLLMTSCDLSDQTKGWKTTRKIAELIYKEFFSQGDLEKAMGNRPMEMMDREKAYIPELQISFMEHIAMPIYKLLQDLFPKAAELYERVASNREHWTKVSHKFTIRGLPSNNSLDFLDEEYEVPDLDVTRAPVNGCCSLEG
In short: (§2)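 The particulate enzyme was the washed high-speed pellet, rehomogenized in sucrose buffer, then resuspended and dialyzed overnight in 20 mM Tris-HCl pH 7.5, 1 mM MgCl2, 0.1 mM DTT, and stored at -20 °C. Hydrolysis of 0.25 µM cAMP or cGMP was assayed at 30 °C in triplicate.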

[2] = Inhibition of rat brain cytosolic cAMP phosphodiesterase; details: read-out: I 50; in short: as §1
Rattus norvegicus [3] = species: Rattus norvegicus; test: Relative inhibition of cAMP and cGMP hydrolysis by cytosolic phosphodiesterase
Rattus norvegicus [4] = species: Rattus norvegicus; test: Relative inhibition of cAMP and cGMP hydrolysis by particulate phosphodiesterase
[5] = Inhibition of rat brain particulate cAMP phosphodiesterase; details: read-out: I 50
[6] = molecular target: T1, cGMP-dependent 3',5'-cyclic phosphodiesterase; test: Inhibition of rat brain particulate cGMP phosphodiesterase (Inactive); in short: as §2
[7] = Inhibition of rat brain particulate cAMP phosphodiesterase (Inactive); in short: as §2
[8] = Inhibition of rat brain cytosolic cAMP phosphodiesterase (Inactive); in short: as §1
[9] = molecular target: T1, cGMP-dependent 3',5'-cyclic phosphodiesterase; test: Inhibition of rat brain particulate cGMP phosphodiesterase (inactive); in short: as §2
[10] = Inhibition of rat brain particulate cAMP phosphodiesterase (inactive); in short: as §2
[11] = Inhibition of rat brain cytosolic cAMP phosphodiesterase (inactive); in short: as §1
[12] = Inhibition of rat brain particulate cAMP phosphodiesterase; details: read-out: I50; in short: as §2

Compound	I 50 (Phosphodiesterase 1) [µM]	pIC50 ([1]; read-out: I 50)	pIC50 [2]	Ratio (Rattus norvegicus [3])	Ratio (Rattus norvegicus [4])	pIC50 [5]	I 50 [6]	I 50 [8]	also measured
CCOc1cc(OCC(=O)O)c2c(=O)c(OCC)c(-c3ccc(OCC)c(OCC)c3)oc2c1	63	4.32	4.70	0.32	0.32	4.80	–	–	–
CCOc1cc(O)c2c(=O)c(OCC)c(-c3ccc(OCC)c(OCC)c3)oc2c1	–	–	–	–	–	–	Not Active	Not Active	I 50 [7]: Not Active
CCOc1cc(OCC)c2c(=O)c(O)c(-c3ccc(OCC)c(OCC)c3)oc2c1	–	–	–	–	–	–	Not Active	Not Active	I 50 [7]: Not Active
COc1cc(OC)c2c(=O)c(OC)c(-c3ccc(OC)c(OC)c3)oc2c1	> 1000	4.02	5.20	< 0.008	0.1	4.99	–	–	–
CCOC(=O)COc1cc(OCC)cc2oc(-c3ccc(OCC)c(OCC)c3)c(OCC)c(=O)c12	> 1000	3.15	4.10	< 0.08	0.01	5.08	–	–	–
O=C(O)COc1cc(OCC(=O)O)c2c(=O)c(OCC(=O)O)c(-c3ccc(OCC(=O)O)c(OCC(=O)O)c3)oc2c1	–	–	–	–	–	–	–	–	I 50 [9]: Not Active; I 50 [10]: Not Active; I 50 [11]: Not Active
CCCOc1ccccc1-c1nc2[nH]nnc2c(=O)[nH]1 [ZAPRINAST]	93.3	–	4.18	0.71	1.17	–	–	–	pIC50 [12]: 4.13
CCOc1cc(OCC)c2c(=O)c(OCC)c(-c3ccc(OCC)c(OCC)c3)oc2c1	> 10000	3.46	4.15	< 0.007	0.02	5.11	–	–	–
O=c1c(OCCO)c(-c2ccc(OCCO)c(OCCO)c2)oc2cc(OCCO)cc(OCCO)c12	2800	2.89	3.33	0.17	0.05	4.16	–	–	–
CCOc1cc(OCC)c2c(=O)c(OCCO)c(-c3ccc(OCC)c(OCC)c3)oc2c1	–	–	–	–	–	–	Not Active	Not Active	I 50 [7]: Not Active
CCCC(=O)Oc1cc(OC(=O)CCC)c2c(=O)c(OC(=O)CCC)c(-c3ccc(OC(=O)CCC)c(OC(=O)CCC)c3)oc2c1	–	–	–	–	–	–	Not Active	Not Active	I 50 [7]: Not Active
CCOc1cc(OCCN(CC)CC)c2c(=O)c(OCC)c(-c3ccc(OCC)c(OCC)c3)oc2c1	58	–	4.46	0.6	0.11	–	–	–	pIC50 ([1]; read-out: I50): 4.10; pIC50 [12]: 5.00
O=c1c(OCCBr)c(-c2ccc(OCCBr)c(OCCBr)c2)oc2cc(OCCBr)cc(OCCBr)c12	10000	4.61	3.30	0.05	0.73	4.74	–	–	–
O=c1c(O)c(-c2ccc(O)c(O)c2)oc2cc(O)cc(O)c12 [QUERCETIN]	275	4.09	4.06	0.32	0.24	4.70	–	–	–
CCC(=O)Oc1cc(OC(=O)CC)c2c(=O)c(OC(=O)CC)c(-c3ccc(OC(=O)CC)c(OC(=O)CC)c3)oc2c1	–	–	–	–	–	–	Not Active	Not Active	–
CCCOc1cc(OCCC)c2c(=O)c(OCCC)c(-c3ccc(OCCC)c(OCCC)c3)oc2c1	–	–	–	–	–	–	Not Active	Not Active	I 50 [7]: Not Active
CCOC(=O)COc1c(-c2ccc(OCC)c(OCC)c2)oc2cc(OCC)cc(OCC)c2c1=O	–	–	–	–	–	–	Not Active	Not Active	I 50 [7]: Not Active
CCCCOc1cc(CC2CNC(=O)N2)ccc1OC (stereo not drawn) [RO-201724]	> 1000	2.00	2.78	0.16	0.007	4.13	–	–	–
CCOC(=O)COc1cc(OCC(=O)OCC)c2c(=O)c(OCC(=O)OCC)c(-c3ccc(OCC(=O)OCC)c(OCC(=O)OCC)c3)oc2c1	–	–	–	–	–	–	Not Active	Not Active	I 50 [7]: Not Active
CCOc1cc(OCC)c2c(=O)c(OCC(=O)O)c(-c3ccc(OCC)c(OCC)c3)oc2c1	> 1000	4.15	5.00	< 0.01	0.31	4.66	–	–	–
CCOc1cc(OCC)c2c(=O)c(OCCN(CC)CC)c(-c3ccc(OCC)c(OCC)c3)oc2c1	47	–	4.43	0.79	0.16	–	–	–	pIC50 ([1]; read-out: I50): 3.90; pIC50 [12]: 4.70
CC(=O)Oc1cc(OC(C)=O)c2c(=O)c(OC(C)=O)c(-c3ccc(OC(C)=O)c(OC(C)=O)c3)oc2c1	–	3.56	3.45	–	0.46	3.90	–	–	–
CCCOc1ccccc1-c1nc2nn[nH]c2c(=O)[nH]1 [ZAPRINAST]	–	–	–	–	–	–	–	–	pIC50 ([1]; read-out: I50): 4.20
CCOc1cc(OCCBr)c2c(=O)c(OCC)c(-c3ccc(OCC)c(OCC)c3)oc2c1	> 1000	4.02	4.40	< 0.04	0.18	4.77	–	–	–
